This is a sample that favours compounds with a hit; in the whole collection about 1.5% have one here.
APJ ag – agonists of human apelin receptor APJ, primary screen, CHO-K1 cells, PathHunter beta-arrestin, luminescence. activation, % at 20 µM. P35414. hit rate 0.11% among 330,000. 0% DMSO wells, 100% apelin;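 active = activation more than six SD over the plate average, tested at 20 µM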
Target sequence (P35414 whole entry, looked up): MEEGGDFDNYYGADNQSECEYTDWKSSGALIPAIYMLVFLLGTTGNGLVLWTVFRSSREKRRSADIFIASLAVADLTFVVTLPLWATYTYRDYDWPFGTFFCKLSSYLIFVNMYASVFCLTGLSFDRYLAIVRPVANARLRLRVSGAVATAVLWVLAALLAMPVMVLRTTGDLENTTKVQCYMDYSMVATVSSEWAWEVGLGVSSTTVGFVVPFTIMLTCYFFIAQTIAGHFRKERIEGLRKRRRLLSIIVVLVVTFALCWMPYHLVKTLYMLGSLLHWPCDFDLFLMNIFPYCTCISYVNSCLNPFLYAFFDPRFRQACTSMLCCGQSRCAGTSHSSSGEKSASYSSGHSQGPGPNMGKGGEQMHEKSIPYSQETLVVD
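Test system – PathHunter CHO-K1 APJ (AGTRL-1) beta-arrestin reporter cells · Input – 1000 cells/well · Compound – single test compound dose, 20 µM final, 1% DMSO · Times – compound stimulation 90 min at 25 °C, detection 60 min · Technique – beta-gal luminescence · Read-out basis – APJ–arrestin association signal · Control set – negative DMSO alone, positive Apelin-13 at 10 nM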
CXCR6 inh – CXCR6 receptor inhibitors, primary screen, cell-based, beta-arrestin, luminescence, CHO-K1 PathHunter, 1536-well | hit rate 0.36% among 360,000 | AID 602244, 2012 | inhibition, % at 20 µM | C-X-C chemokine receptor type 6 (Homo sapiens), O00574; in the data active = inhibition above about 34%, passing the limit was not always enough;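 note: antagonist mode with CXCL16 agonist at 10 nM final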
APJ antag – antagonists of human apelin receptor APJ, primary screen, CHO-K1 cells, beta-arrestin complementation, luminescence; P35414; inhibition, % at 20 µM; hit rate 0.32% among 330,000;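 active = inhibition above about 40% at 20 µM, limit read from the data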;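 note: cells challenged with 10 nM apelin-13 agonist together with compound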
EBI2 antag – EBI2 receptor antagonists, beta-arrestin recruitment, primary screen, cell-based, luminescence, 7a,25-OHC stimulation, uHTS. AID 651636, 2012. 7a,25-OHC stimulated. hit rate 0.81% among 360,000. inhibition, % at 5 µM. G-protein coupled receptor 183 (Homo sapiens), P32249; in the data active = inhibition above about 38%;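 note: enzyme fragment complementation signal reports receptor beta-arrestin coupling in cells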
CCR6 antagonist – CCR6 receptor antagonists, primary screen, cell-based, CHO-K1, luminescence, beta-arrestin, uHTS | C-C chemokine receptor type 6 (Homo sapiens), P51684 | CHO-K1 CCR6 PathHunter beta-arrestin, CCL20-stimulated | inhibition, % at 20 µM | hit rate 0.49% among 340,000 | AID 493098, 2011;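 active = compounds whose inhibition of the agonist-driven luminescence signal at 20 µM reaches about 50%, limit read from the data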;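 note: cells stimulated with CCL20 at 14 nM final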
APJ antag conf – APJ antagonists blocking beta-arrestin recruitment, confirmation, cell-based, luminescence, single concentration, uHTS hits | antagonist mode | inhibition, % at 20 µM | shares compounds with APJ antag | hit rate 66% among 950; in the data active = inhibition above about 50%
Hits are given with their value.

Screening COc1ccc(NC(=O)C[C@H]2C(=O)N(C3CCCCC3)C[C@@H]2c2ccc(OC)cc2)cc1 returned CXCR6 inh inactive and EBI2 antag inactive.
For O=[N+]([O-])c1ccc(NNC(=S)Nc2ccccc2)cc1 the results were APJ ag inactive, CXCR6 inh inactive, APJ antag 43, EBI2 antag inactive, CCR6 antagonist 67 and APJ antag conf 99.
`CCC(C)(C)C(=O)Nc1cc([N+](=O)[O-])ccc1Cl` gave APJ ag inactive, CXCR6 inh inactive, APJ antag inactive, EBI2 antag inactive and CCR6 antagonist inactive.
For Cc1cc2ccccn2c1C(=O)c1ccc(N/N=C/c2ccc(C(=O)O)cc2)c([N+](=O)[O-])c1 the results were CXCR6 inh inactive, EBI2 antag inactive and CCR6 antagonist inactive.
`O=C1N/C(=N\S(=O)(=O)Cc2ccccc2)S/C1=C/c1cc([N+](=O)[O-])ccc1O` gave APJ ag inactive, CXCR6 inh inactive, APJ antag 41, EBI2 antag inactive, CCR6 antagonist inactive and APJ antag conf 55.
`CN1C(=O)/C(=C/c2cc(N=Nc3ccccc3)ccc2O)SC1=S` gave APJ ag inactive, CXCR6 inh 51, APJ antag 60, EBI2 antag 47, CCR6 antagonist 74 and APJ antag conf 105.
O=C(CSc1ccc2nc(-c3ccccc3)cn2n1)NCC1CCCO1 (configuration not stated) was read as APJ ag inactive, CXCR6 inh inactive, APJ antag inactive, EBI2 antag inactive and CCR6 antagonist inactive.
O=C(O)CC1(CC(=O)Nc2ccc(Cl)cc2C(=O)c2ccccc2)CCCC1 was read as APJ ag inactive, CXCR6 inh inactive, APJ antag inactive, EBI2 antag inactive and CCR6 antagonist inactive.
`COc1ccc(CCn2c(=N)c(C(=O)NC3CCCC3)cc3c(=O)n4cccc(C)c4nc32)cc1` gave APJ ag inactive, CXCR6 inh inactive, APJ antag 45.9, EBI2 antag inactive, CCR6 antagonist inactive and APJ antag conf inactive.
`O=C(CCC(=O)c1cccs1)OCC(=O)c1ccc(Cl)s1` gave APJ ag inactive, CXCR6 inh inactive, APJ antag 41.1, EBI2 antag inactive, CCR6 antagonist inactive and APJ antag conf inactive.
`O=C1Nc2ccccc2C1=Nc1ccc(F)cc1` gave APJ ag inactive, CXCR6 inh inactive, APJ antag 49, EBI2 antag inactive, CCR6 antagonist 68 and APJ antag conf 119.
COc1cc(/C=C2/CCc3ccccc3C2=O)cc(OC)c1OC was read as APJ ag inactive, CXCR6 inh inactive, APJ antag inactive, EBI2 antag inactive and CCR6 antagonist inactive.
`COc1cccc(NC(=O)COC(=O)C2C3CC4OC(=O)C2C4C3)c1` (configuration not stated) gave APJ ag inactive, CXCR6 inh inactive, APJ antag inactive, EBI2 antag inactive and CCR6 antagonist inactive.
Screening O=C(COC(=O)CN1C(=O)NC2(CCCC2)C1=O)Nc1c(Cl)cccc1C(F)(F)F returned APJ ag inactive, CXCR6 inh inactive, APJ antag inactive, EBI2 antag inactive and CCR6 antagonist inactive.
O=S(=O)(NCC1CCCO1)c1ccc(Cl)c2ccccc12 (configuration not stated) was read as CXCR6 inh inactive and EBI2 antag inactive.
`COc1cc(/C=C(\C#N)C(=O)c2c[nH]c3ccccc23)cc(OC)c1O` gave APJ ag inactive, CXCR6 inh 46, APJ antag 40, EBI2 antag inactive, CCR6 antagonist 58 and APJ antag conf 79.
Screening CCOC(=O)c1c(C)[nH]c(C)c1C(=O)Cn1nnc(-c2ccccc2C)n1 returned APJ ag inactive, CXCR6 inh inactive, APJ antag 46, EBI2 antag inactive, CCR6 antagonist inactive and APJ antag conf inactive.
`CC1=C(C(=O)Nc2cc(C(=O)NCc3ccccc3)ccc2C)SCCO1` gave CXCR6 inh inactive and EBI2 antag inactive.
Screening CCCC(=O)N1CCN(c2ccc([N+](=O)[O-])cc2Cl)CC1 returned APJ ag inactive, CXCR6 inh inactive, APJ antag inactive, EBI2 antag inactive and CCR6 antagonist inactive.
Screening Cn1c(NC(=S)Nc2ccccc2)nc2ccccc21 returned APJ ag inactive, CXCR6 inh inactive, APJ antag 40.7, EBI2 antag inactive, CCR6 antagonist inactive and APJ antag conf inactive.
`CC(C)(C)C(=O)NC(=S)NNC(=O)c1ccc(-c2ccccc2)cc1` gave APJ ag inactive, CXCR6 inh 84, APJ antag 66, EBI2 antag inactive, CCR6 antagonist 102 and APJ antag conf 112.
`CCN(CC)C(=S)SSC(=S)N(CC)CC` gave APJ ag inactive, CXCR6 inh 51, APJ antag 71, EBI2 antag inactive, CCR6 antagonist 60 and APJ antag conf 108.
COc1ccc(S(=O)(=O)N2CCN(CCOc3ccccc3Cl)CC2)cc1OC was read as APJ ag inactive, CXCR6 inh inactive, APJ antag inactive, EBI2 antag inactive and CCR6 antagonist inactive.
CCOC(=O)c1ccc2ncc(C(=O)OCC)c(NCCN3CCOCC3)c2c1 was read as APJ ag inactive, CXCR6 inh inactive, APJ antag inactive, EBI2 antag inactive and CCR6 antagonist inactive.
For O=[N+]([O-])c1ccc(/C=N/Nc2ccc3ccccc3c2)o1 the results were APJ ag inactive, CXCR6 inh 42, APJ antag 67, EBI2 antag inactive, CCR6 antagonist 63 and APJ antag conf 81.
CC(=O)Nc1ccc(Nc2ncnc3ccccc23)cc1 was read as APJ ag inactive, APJ antag 43 and APJ antag conf inactive.
For Oc1c(C=Nc2cccc3cccnc23)sc2ccccc12 the results were APJ ag inactive, APJ antag 92.4 and APJ antag conf 142.9.
Screening O=C(CCCC(=O)OCC(=O)c1ccc(F)cc1)Nc1cc(C(F)(F)F)ccc1Cl returned APJ ag inactive, CXCR6 inh inactive, APJ antag inactive, EBI2 antag inactive and CCR6 antagonist inactive.
Cc1ncc(CO)c(/C=N/Nc2ccc(C(F)(F)F)cn2)c1O was read as APJ ag inactive, CXCR6 inh 48, APJ antag 63, EBI2 antag inactive, CCR6 antagonist 69 and APJ antag conf 89.

Assay outcomes: PubChem BioAssay, Sanford-Burnham Center for Chemical Genomics
